Ki, IC50 and Ratio data for three molecules are collected here from ChEMBL document CHEMBL1126641, “Synthesis and opioid activity of dynorphin A-(1-13)NH2 analogues containing cis- and trans-4-aminocyclohexanecarboxylic acid” (J Med Chem, 1993).

The term Ki denotes a dissociation constant, usually derived from enzyme kinetics or from competition with a known ligand. A higher Ki goes with weaker binding. By IC50 is commonly meant the concentration at which inhibition is half-maximal. Lower therefore signals inhibition by little substance.

Where “and” joins values, the source holds several entries; their conditions need not be identical. Equal entries are not always repeated. Residues, ends and D or L forms follow the SMILES beside them.

Test [1] concerns the target Delta-type opioid receptor (Rattus norvegicus, UniProt P33533). The test is described as follows: Compound was tested for binding affinity towards delta-opioid receptor in rat forebrain membrane using [3H]DPDPE. In kind it is cell membranes.
Test [2] has as its target T1, Opioid receptors; mu/kappa/delta (Homo sapiens, UniProt P41145+P41143+P35372). Put plainly: Opioid receptor activity in guinea pig ileum assay. In kind it is tissue-based, Cavia porcellus. The following applies: target entry is the homologue from another species.
Test [3] concerns the target Mu-type opioid receptor (Rattus norvegicus, UniProt P33535). The test is described as follows: Compound was tested for binding affinity towards mu-opioid receptor in rat forebrain membrane using [3H]DAMGO. In kind it is cell membranes.
Test [4] concerns the target Kappa-type opioid receptor (Cavia porcellus, UniProt P41144). The test is described as follows: Compound was tested for binding affinity towards kappa opioid receptor in guinea pig cerebellar membrane using [3H]bremazocine. The test is classed as cell membranes, Cerebellum. In outline: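 Competitive inhibition of [3H]bremazocine binding to guinea pig cerebellar membranes. The incubation mixtures contained 100 nM DAMGO. Affinity is reported as Ki.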

Test [5] deals with T1, Opioid receptors; mu/kappa/delta. Put plainly: ratio is kappa/mu/delta opioid receptors. The test is classed as protein assay. Summed up: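 The Ki ratio κ/μ/δ is taken from three binding assays. κ: [3H]bremazocine on guinea pig cerebellar membranes, with 100 nM DAMGO present. μ: [3H]DAMGO on rat forebrain membranes. δ: [3H]DPDPE on rat forebrain membranes.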

Mu-type opioid receptor, sequence (P33535 whole entry): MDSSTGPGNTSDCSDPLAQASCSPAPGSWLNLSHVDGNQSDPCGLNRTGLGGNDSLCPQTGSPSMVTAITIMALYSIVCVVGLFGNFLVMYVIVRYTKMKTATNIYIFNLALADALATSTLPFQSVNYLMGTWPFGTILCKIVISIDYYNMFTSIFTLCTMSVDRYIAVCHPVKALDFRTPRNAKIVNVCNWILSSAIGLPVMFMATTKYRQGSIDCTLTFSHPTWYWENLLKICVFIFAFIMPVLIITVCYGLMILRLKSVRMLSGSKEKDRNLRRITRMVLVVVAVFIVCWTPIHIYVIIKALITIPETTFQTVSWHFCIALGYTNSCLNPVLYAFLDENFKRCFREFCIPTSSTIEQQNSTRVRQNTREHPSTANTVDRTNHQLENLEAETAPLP
Kappa-type opioid receptor, sequence (P41144 whole entry): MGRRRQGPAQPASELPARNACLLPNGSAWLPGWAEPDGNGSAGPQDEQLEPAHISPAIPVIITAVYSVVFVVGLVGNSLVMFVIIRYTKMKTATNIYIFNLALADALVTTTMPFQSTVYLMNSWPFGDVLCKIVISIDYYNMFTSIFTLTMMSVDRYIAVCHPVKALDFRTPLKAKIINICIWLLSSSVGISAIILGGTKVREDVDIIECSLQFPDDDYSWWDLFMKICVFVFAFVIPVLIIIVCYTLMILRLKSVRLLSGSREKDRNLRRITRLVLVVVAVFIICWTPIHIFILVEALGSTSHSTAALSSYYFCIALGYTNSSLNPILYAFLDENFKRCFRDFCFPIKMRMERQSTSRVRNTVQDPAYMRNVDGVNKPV
Delta-type opioid receptor, sequence (P33533 whole entry): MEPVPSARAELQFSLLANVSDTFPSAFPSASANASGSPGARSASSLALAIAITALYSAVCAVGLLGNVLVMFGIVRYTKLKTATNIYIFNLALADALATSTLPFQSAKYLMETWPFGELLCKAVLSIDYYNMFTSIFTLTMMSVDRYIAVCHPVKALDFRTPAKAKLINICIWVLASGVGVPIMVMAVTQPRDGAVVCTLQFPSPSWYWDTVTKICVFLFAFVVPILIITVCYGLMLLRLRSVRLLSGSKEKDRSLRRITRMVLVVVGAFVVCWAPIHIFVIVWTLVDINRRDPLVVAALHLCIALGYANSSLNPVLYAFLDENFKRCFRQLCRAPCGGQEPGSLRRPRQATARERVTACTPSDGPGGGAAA
T1 sequence (P35372 whole entry, looked up): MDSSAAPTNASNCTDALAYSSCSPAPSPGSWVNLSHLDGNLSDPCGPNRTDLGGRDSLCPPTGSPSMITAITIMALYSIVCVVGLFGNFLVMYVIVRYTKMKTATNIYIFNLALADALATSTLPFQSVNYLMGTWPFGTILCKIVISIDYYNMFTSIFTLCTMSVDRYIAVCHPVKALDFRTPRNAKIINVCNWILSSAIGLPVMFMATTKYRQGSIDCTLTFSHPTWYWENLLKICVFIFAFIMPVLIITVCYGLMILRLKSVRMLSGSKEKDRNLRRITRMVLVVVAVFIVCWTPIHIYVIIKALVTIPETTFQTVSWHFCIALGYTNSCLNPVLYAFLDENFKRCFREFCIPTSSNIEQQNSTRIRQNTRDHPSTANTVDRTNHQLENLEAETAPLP
T1 sequence (P41143 whole entry, looked up): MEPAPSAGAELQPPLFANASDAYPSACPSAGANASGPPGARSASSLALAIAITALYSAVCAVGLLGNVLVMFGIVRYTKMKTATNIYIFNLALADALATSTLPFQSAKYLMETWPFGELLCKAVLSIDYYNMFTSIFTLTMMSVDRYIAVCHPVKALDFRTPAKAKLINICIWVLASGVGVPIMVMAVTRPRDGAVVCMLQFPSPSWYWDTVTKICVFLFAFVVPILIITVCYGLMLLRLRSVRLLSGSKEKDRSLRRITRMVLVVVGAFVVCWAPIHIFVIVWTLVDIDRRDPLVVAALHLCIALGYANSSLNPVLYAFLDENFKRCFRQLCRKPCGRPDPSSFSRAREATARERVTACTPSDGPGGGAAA
T1 sequence (P41145 whole entry, looked up): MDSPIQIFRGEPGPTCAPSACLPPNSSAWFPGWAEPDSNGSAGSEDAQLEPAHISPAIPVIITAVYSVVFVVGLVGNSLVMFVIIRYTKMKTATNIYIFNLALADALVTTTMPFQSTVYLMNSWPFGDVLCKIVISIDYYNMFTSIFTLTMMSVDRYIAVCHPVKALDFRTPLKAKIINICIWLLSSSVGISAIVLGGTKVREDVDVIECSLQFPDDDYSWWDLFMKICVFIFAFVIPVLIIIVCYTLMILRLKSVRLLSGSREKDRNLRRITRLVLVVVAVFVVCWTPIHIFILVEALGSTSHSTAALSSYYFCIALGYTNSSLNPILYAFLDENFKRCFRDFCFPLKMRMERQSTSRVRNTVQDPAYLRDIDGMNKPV

In the case of `CC[C@H](C)[C@H](NC(=O)[C@H](CCCN=C(N)N)NC(=O)[C@H](CCCN=C(N)N)NC(=O)[C@H](CC(C)C)NC(=O)[C@H](Cc1ccccc1)NC(=O)CNC(=O)CNC(=O)[C@@H](N)Cc1ccc(O)cc1)C(=O)N[C@@H](CCCN=C(N)N)C(=O)N1CCC[C@H]1C(=O)N[C@@H](CCCCN)C(=O)N[C@@H](CC(C)C)C(=O)N[C@@H](CCCCN)C(N)=O`, the Ki in test [1] amounted to 3.88 nM; in test [3] it was 0.194 nM; in test [4] it was 0.146 nM. The IC50 in test [2] is recorded as 0.24 nM.
For the molecule `CC[C@H](C)[C@H](NC(=O)[C@H](CCCN=C(N)N)NC(=O)[C@H](CCCN=C(N)N)NC(=O)[C@H](CC(C)C)NC(=O)[C@H](Cc1ccccc1)NC(=O)CNC(=O)C(C)(C)NC(=O)[C@@H](N)Cc1ccc(O)cc1)C(=O)N[C@@H](CCCN=C(N)N)C(=O)N1CCC[C@H]1C(=O)N[C@@H](CCCCN)C(=O)N[C@@H](CC(C)C)C(=O)N[C@@H](CCCCN)C(N)=O` (HELM PEPTIDE1{Y.[Aib].G.F.L.R.R.I.R.P.K.L.K.[am]}$$$$V2.0), the Ki in test [3] turned out to be 10 nM; in test [4], 50 nM.
As for `CC[C@H](C)[C@H](NC(=O)[C@H](CCCN=C(N)N)NC(=O)[C@H](CCCN=C(N)N)NC(=O)[C@H](CC(C)C)NC(=O)[C@H](Cc1ccccc1)NC(=O)C1CCC(NC(=O)[C@@H](N)Cc2ccc(O)cc2)CC1)C(=O)N[C@@H](CCCN=C(N)N)C(=O)N1CCC[C@H]1C(=O)N[C@@H](CCCCN)C(=O)N[C@@H](CC(C)C)C(=O)N[C@@H](CCCCN)C(N)=O` (stereo partly specified) (HELM PEPTIDE1{Y.[O=C(C1CCC(N[*:1])CC1)[*:2]].F.L.R.R.I.R.P.K.L.K.[am]}$$$$V2.0), the Ki in test [1] is 1370 nM and 1910 nM; in test [3], 275 nM and 117 nM; in test [4], 13.4 nM and 9.1 nM. Besides, the Ratio in test [5] is 4.62 and 3.66. For the same molecule, in test [2], the IC50 worked out at 4090 nM.
